Screening results deposited in PubChem BioAssay by Johns Hopkins Ion Channel Center.
KCNQ1 pot: human KCNQ1 channel potentiation or activation. CHO-K1 KCNQ1, thallium flux FluxOR fluorescence; active compounds read high. B-score at 10 µM. 0.35% of 310,000 active. AID 2648;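 active = fluorescence ratio B-score, a plate-corrected score, at least three library SD, with initial intensity B-score within 5 SD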
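Schedule – 37 °C overnight plating, 90-min dark dye load, 20-min compound pretreatment · System – stable KCNQ1 CHO-K1 line · Probe or stimulus – thallium- and potassium-containing depolarizing buffer · Measured by – kinetic FluxOR fluorescence, 10 s baseline plus 110 s post-stimulus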
KCNK9 block: blocks the human KCNK9 two-pore domain potassium channel. Q9NPC2. HEK293 KCNK9, FluxOR thallium flux fluorescence; active compounds read low. B-score at 10 µM. 1.2% of 310,000 active. AID 488922;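 active = ratio B-score over 3 SD below the library mean, with starting fluorescence within 5 SD of its mean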;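 note: negative B-score means less thallium flux so channel inhibition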
KCNQ1 inh: human KCNQ1 channel inhibition; P51787; CHO-K1 KCNQ1, FluxOR thallium flux fluorescence; active compounds read high; B-score at 10 µM; 1.3% of 310,000 active;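 active = compounds whose thallium flux B-score, printed positive for inhibition, exceeds three library SD while starting fluorescence stays within three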;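 note: channel opened by potassium depolarization with thallium stimulus after 20 min compound exposure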
Kir21 inh: inhibitors of mouse Kir2.1 inward-rectifier potassium channel; P35561; HEK293-Kir2.1, FluxOR thallium flux fluorescence; active compounds read low; B-score at 10 µM; 0.85% of 310,000 active; AID 1672;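 active = fluorescence ratio B-score at or below minus 3 SD of library scores, with starting-brightness B-score within 2 SD, cut at about -4.2 in these data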;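 note: channel flux triggered by added potassium and thallium sulfate stimulus; B-score of peak minus minimum fluorescence over baseline after thallium stimulus; more negative B-score means stronger Kir2.1 block with less thallium influx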
KCNK3 block: human KCNK3 channel inhibition, primary screen. CHO-KCNK3 thallium flux, FluxOR fluorescence; active compounds read low. B-score at 10 µM. 0.84% of 340,000 active. AID 602410;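 active = B-score under library mean minus 4 SD, starting fluorescence ratio at most library mean plus 5 SD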;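 note: more negative B-score means stronger inhibition of thallium flux through KCNK3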
hERG protect: hERG (human) protection from proarrhythmic block. Q12809. CHO-hERG, FluxOR thallium flux, dofetilide IC70 present. activation (rescue from dofetilide block), less the hit threshold, % at 10 µM. 0.51% of 310,000 active;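 active = activation above the mean of controls blocked by dofetilide plus 5 SD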;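 note: thallium influx through hERG after potassium depolarization seen as dye fluorescence rise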
KCNK9 inh conf: human KCNK9 inhibitor confirmation | AID 492992 | HEK293 KCNK9 cells, FluxOR thallium flux fluorescence | inhibition, % at 10 µM | 43% of 4,900 active | shares compounds with KCNK9 block;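 active = thallium signal inhibited by more than 5 SD of the compound-free buffer control wells, on both duplicate plates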
Kir2-1 spec: selectivity of KCNK9 modulators against mouse Kir2.1. shares compounds with KCNK9 block. Kir2.1 cells, FluxOR thallium flux fluorescence. inhibition, % at 10 µM. 4% of 4,900 active;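 active = thallium signal drop more than 5 SD beyond the mean of the no-compound control wells, seen in both duplicate plates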;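 note: signal is fluorescence rise after thallium addition divided by baseline fluorescence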
KCNK9 uninduced: second counter-screen for KCNK9 modulators: effect in non-induced cells; shares compounds with KCNK9 block; non-induced KCNK9-HEK293, FluxOR thallium flux; inhibition, % at 10 µM; 40% of 4,900 active; AID 492997;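 active = thallium signal drop beyond 5 SD of the untreated control mean, on both duplicate plates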
A number is an active result. In the library only some 3.7% were active in any assay of this set; here they are far more common.

What do the screens show for `COCCC1CCCCN1Cc1cn(-c2ccccc2)nc1-c1ccc2c(c1)OCO2` (stereo not drawn)?
KCNQ1 pot: inactive; KCNK9 block: inactive; KCNQ1 inh: inactive; Kir21 inh: inactive; KCNK3 block: inactive; hERG protect: inactive; KCNK9 inh conf: inactive; Kir2-1 spec: inactive; KCNK9 uninduced: inactive

How did CN(CC(=O)NCc1cccs1)CC(=O)Nc1ccc(F)c(F)c1F do in these assays?
KCNQ1 pot: inactive; KCNK9 block: inactive; KCNQ1 inh: inactive; Kir21 inh: inactive; KCNK3 block: inactive; hERG protect: inactive

How did O=C(COC(=O)/C(=C/c1cccs1)c1cccs1)NC(c1ccccc1)c1ccccc1 do in these assays?
KCNQ1 pot: inactive; KCNK9 block: -9.11; KCNQ1 inh: inactive; Kir21 inh: inactive; KCNK3 block: inactive; hERG protect: inactive; KCNK9 inh conf: 45.5%; Kir2-1 spec: inactive; KCNK9 uninduced: inactive

How did Cn1cc(CN2CCN(c3ccc(Cl)cn3)CC2)c(-c2ccccc2F)n1 do in these assays?
KCNQ1 pot: inactive; KCNK9 block: inactive; KCNQ1 inh: inactive; Kir21 inh: inactive; KCNK3 block: inactive; hERG protect: inactive; KCNK9 inh conf: inactive; Kir2-1 spec: inactive; KCNK9 uninduced: inactive

What do the screens show for `CCOc1cccc(CN2CCN(c3cccc(C(F)(F)F)c3)CC2)c1O`?
KCNQ1 pot: inactive; KCNK9 block: inactive; KCNQ1 inh: inactive; Kir21 inh: inactive; KCNK3 block: inactive; hERG protect: inactive; KCNK9 inh conf: inactive; Kir2-1 spec: inactive; KCNK9 uninduced: inactive

Results for COC(=O)c1ccc(C(=O)OC)c(NC(=O)COC(=O)CC2CC3CCC2C3)c1 (stereo not drawn) ?
KCNQ1 pot: inactive; KCNK9 block: -13; KCNQ1 inh: inactive; Kir21 inh: inactive; KCNK3 block: -14; hERG protect: inactive; KCNK9 inh conf: 50%; Kir2-1 spec: inactive; KCNK9 uninduced: 29%

Results for CCOCc1c(C(=O)NC2=Nc3ccccc3NC(CC)=C2C(=O)OCC)oc2ccccc12 ?
KCNQ1 pot: inactive; KCNK9 block: -16.4; KCNQ1 inh: inactive; Kir21 inh: inactive; KCNK3 block: inactive; hERG protect: inactive; KCNK9 inh conf: 47.0%; Kir2-1 spec: inactive; KCNK9 uninduced: inactive

How did CC(C(=O)Nc1ccc(C#N)cc1)N(C)Cc1cccs1 (stereo not drawn) do in these assays?
KCNQ1 pot: inactive; KCNK9 block: inactive; KCNQ1 inh: inactive; Kir21 inh: inactive; KCNK3 block: inactive; hERG protect: inactive

Results for Cc1ccc(SCCNC(=S)Nc2ccc(C)cc2C)cc1 ?
KCNQ1 pot: inactive; KCNK9 block: inactive; KCNQ1 inh: inactive; Kir21 inh: inactive; KCNK3 block: inactive; hERG protect: inactive; KCNK9 inh conf: inactive; Kir2-1 spec: inactive; KCNK9 uninduced: inactive

How did C=CCc1cc(C(=O)N2CCCCC2)ccc1O do in these assays?
KCNQ1 pot: inactive; KCNK9 block: inactive; KCNQ1 inh: inactive; Kir21 inh: inactive; KCNK3 block: inactive; hERG protect: inactive

Results for Cc1ccccc1OCCn1cc(C(=S)N2CCCC2)c2ccccc21 ?
KCNQ1 pot: inactive; KCNK9 block: -9.65; KCNQ1 inh: inactive; Kir21 inh: inactive; KCNK3 block: inactive; hERG protect: inactive; KCNK9 inh conf: inactive; Kir2-1 spec: inactive; KCNK9 uninduced: 30.0%

How did Cc1c(C(N)=O)c(-c2ccccc2)nn1-c1ccccc1 do in these assays?
KCNQ1 pot: inactive; KCNK9 block: inactive; KCNQ1 inh: inactive; Kir21 inh: inactive; KCNK3 block: inactive; hERG protect: inactive

What do the screens show for `CC(=O)c1cccc(NC(=S)Nc2ccn(Cc3cccc4ccccc34)n2)c1`?
KCNQ1 pot: inactive; KCNK9 block: inactive; KCNQ1 inh: inactive; Kir21 inh: inactive; KCNK3 block: inactive; hERG protect: inactive; KCNK9 inh conf: inactive; Kir2-1 spec: inactive; KCNK9 uninduced: inactive

What do the screens show for `Cc1ccsc1C(=O)C1CCCN(Cc2cc(F)ccc2-n2cccn2)C1` (stereo not drawn)?
KCNQ1 pot: inactive; KCNK9 block: inactive; KCNQ1 inh: inactive; Kir21 inh: inactive; KCNK3 block: inactive; hERG protect: inactive; KCNK9 inh conf: inactive; Kir2-1 spec: inactive; KCNK9 uninduced: inactive

How did Cc1nnc(-c2ccccc2)c(=O)n1/N=C/c1c(O)ccc2ccccc12 do in these assays?
KCNQ1 pot: inactive; KCNK9 block: -8.8; KCNQ1 inh: 8; Kir21 inh: inactive; KCNK3 block: inactive; hERG protect: inactive; KCNK9 inh conf: 38%; Kir2-1 spec: inactive; KCNK9 uninduced: 34%

Results for O=C(N/N=C/c1cn(-c2ccccc2)nc1-c1cccnc1)c1ccc(F)cc1 ?
KCNQ1 pot: inactive; KCNK9 block: inactive; KCNQ1 inh: inactive; Kir21 inh: inactive; KCNK3 block: inactive; hERG protect: inactive

How did CCOC(=O)CNC(=O)COc1coc(CN2CCN(c3ccccc3F)CC2)cc1=O do in these assays?
KCNQ1 pot: inactive; KCNK9 block: inactive; KCNQ1 inh: inactive; Kir21 inh: inactive; KCNK3 block: inactive; hERG protect: inactive

Results for Cc1ccc(CNC(=O)c2cc3c(-c4ccc(Cl)cc4)nn(C)c3s2)o1 ?
KCNQ1 pot: inactive; KCNK9 block: -12; KCNQ1 inh: 11; Kir21 inh: inactive; KCNK3 block: -12; hERG protect: inactive; KCNK9 inh conf: 56%; Kir2-1 spec: inactive; KCNK9 uninduced: 35%

How did CCOc1ccc(CCNC(=O)CN2C(=O)c3cccnc3Oc3ccc(Cl)cc32)cc1 do in these assays?
KCNQ1 pot: inactive; KCNK9 block: inactive; KCNQ1 inh: inactive; Kir21 inh: inactive; KCNK3 block: inactive; hERG protect: inactive

What do the screens show for `CCC(=O)Nc1cccc(C2=NN(c3ccccc3)C(c3ccc(OC)cc3)C2)c1` (stereo not drawn)?
KCNQ1 pot: inactive; KCNK9 block: -13; KCNQ1 inh: inactive; Kir21 inh: inactive; KCNK3 block: inactive; hERG protect: inactive; KCNK9 inh conf: 52%; Kir2-1 spec: inactive; KCNK9 uninduced: 40%

How did COc1ccccc1NC(=O)C(=O)NCC(c1ccco1)N1CCc2ccccc2C1 (stereo not drawn) do in these assays?
KCNQ1 pot: inactive; KCNK9 block: inactive; KCNQ1 inh: inactive; Kir21 inh: inactive; KCNK3 block: inactive; hERG protect: inactive; KCNK9 inh conf: inactive; Kir2-1 spec: inactive; KCNK9 uninduced: inactive

What do the screens show for `CCCC(Oc1ccc(Br)cc1)c1nc2c3cc(OC)c(OC)cc3nc(=S)n2[nH]1` (stereo not drawn)?
KCNQ1 pot: inactive; KCNK9 block: inactive; KCNQ1 inh: inactive; Kir21 inh: inactive; KCNK3 block: inactive; hERG protect: inactive; KCNK9 inh conf: inactive; Kir2-1 spec: inactive; KCNK9 uninduced: inactive

Results for Cc1cccc(N2CCN(C(=O)c3ccc4c(c3)c(C)c(C)n4C)CC2C)c1 (stereo not drawn) ?
KCNQ1 pot: inactive; KCNK9 block: inactive; KCNQ1 inh: inactive; Kir21 inh: inactive; KCNK3 block: inactive; hERG protect: inactive; KCNK9 inh conf: inactive; Kir2-1 spec: inactive; KCNK9 uninduced: inactive
